Measured values published in ChEMBL document CHEMBL4813947, “New dual ATP-competitive inhibitors of bacterial DNA gyrase and topoisomerase IV active against ESKAPE pathogens” (Eur J Med Chem, 2021).
pIC50: −log10 of the molar value. Converted amounts (≈) assume the structure as drawn.

Assays:
[1] = tested on: human topoisomerase 2alpha; test: Selectivity ratio of IC50 for inhibition of human topoisomerase 2alpha to IC50 for inhibition of Escherichia coli topoisomerase IV; format: toxicity; settings: read-out: Ratio IC50
[2] = Inhibition of Staphylococcus aureus topoisomerase assessed as reduction in relaxation of supercoiled pNO1 DNA measured after 30 mins by fluorescence assay
Procedure, shortened: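 Enzyme run per an earlier-reported procedure; IC50 fitted from seven inhibitor concentrations, mean of three independent measurements.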

Staphylococcus aureus = test: Antibacterial activity against vancomycin-resistant Staphylococcus aureus ATCC 700699 harboring GyrB […] mutant assessed as inhibition of bacterial growth by CLSI protocol based broth microdilution assay; format: functional
Procedure, shortened: (§1)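 Minimum inhibitory concentration by standard serial broth microdilution following CLSI guidelines. Medium was MHBII broth (22 g/L powder: beef extract, casein acid hydrolysate, starch), with MHBII agar (14 g agar per L broth). Where noted, assayed without and with efflux pump substrate phenylalanine-arginine β-naphthylamide (PAβN).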

Escherichia coli [3] = test: Antibacterial activity against clinical isolate ciprofloxacin resistance Escherichia coli 31995 assessed as inhibition of bacterial growth by CLSI protocol based broth microdilution assay; format: functional; procedure, shortened: as §1
[4] = target: DNA topoisomerase 2-alpha (Homo sapiens, UniProt P11388); test: Inhibition of human topoisomerase 2alpha assessed as reduction in relaxation of supercoiled DNA fluorescence-based microplate reader assay
Procedure, shortened: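 Human topoisomerase IIα, 1.5 U with 0.75 µg supercoiled pNO1 plasmid, 1 mM ATP, pH 7.5 Tris/MgCl2/NaCl/DTT buffer, 37 °C 30 min. Stopped with TF buffer pH 5.0, then triplex capture on immobilized biotinylated oligonucleotide 30 min at room temperature. Dye fluorescence read (ex 485/em 537 nm). IC50 from seven concentrations, mean of three runs; etoposide control.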

Escherichia coli [5] = test: Ratio of MIC for Escherichia coli MG1655 harboring GyrB R136C mutant in presence of efflux pump inhibitor PAbetaN to MIC for wild type Escherichia coli MG1655 in presence of efflux pump inhibitor PAbetaN; format: functional
MCF7 = test: Cytotoxicity against human MCF-7 cells upto 100 uM by lactate dehydrogenase assay; format: cell-based
Procedure, shortened: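 HepG2 or MCF-7 cells grown in EMEM with 2 mM L-glutamine, penicillin/streptomycin, 10% FBS at 37 °C, 5% CO2; LDH release kit per manufacturer, test concentrations up to 100 µM.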

[6] = Ratio of genotoxicity in CHO-K1 cells by invitro micronucleus test to MIC for methicillin-resistant wild type Staphylococcus aureus ATCC 43300; format: toxicity, cell-based; settings: hamster
[7] = Ratio of genotoxicity in CHO-K1 cells in presence of rat liver S9 fraction by invitro micronucleus test to MIC for vancomycin-resistant Staphylococcus aureus ATCC 700699; format: toxicity, cell-based; settings: CHO-K1 cells with rat liver S9 fraction
[8] = Genotoxicity in CHO-K1 cells upto 16 uM by invitro micronucleus test; format: cell-based, Cricetulus griseus; settings: chinese hamster
[9] = Genotoxicity in CHO-K1 cells upto 62 uM by in presence of rat liver S9 fraction invitro micronucleus test; format: subcellular, Cricetulus griseus; settings: chinese hamster

Sequence of DNA topoisomerase 2-alpha (P11388 whole entry): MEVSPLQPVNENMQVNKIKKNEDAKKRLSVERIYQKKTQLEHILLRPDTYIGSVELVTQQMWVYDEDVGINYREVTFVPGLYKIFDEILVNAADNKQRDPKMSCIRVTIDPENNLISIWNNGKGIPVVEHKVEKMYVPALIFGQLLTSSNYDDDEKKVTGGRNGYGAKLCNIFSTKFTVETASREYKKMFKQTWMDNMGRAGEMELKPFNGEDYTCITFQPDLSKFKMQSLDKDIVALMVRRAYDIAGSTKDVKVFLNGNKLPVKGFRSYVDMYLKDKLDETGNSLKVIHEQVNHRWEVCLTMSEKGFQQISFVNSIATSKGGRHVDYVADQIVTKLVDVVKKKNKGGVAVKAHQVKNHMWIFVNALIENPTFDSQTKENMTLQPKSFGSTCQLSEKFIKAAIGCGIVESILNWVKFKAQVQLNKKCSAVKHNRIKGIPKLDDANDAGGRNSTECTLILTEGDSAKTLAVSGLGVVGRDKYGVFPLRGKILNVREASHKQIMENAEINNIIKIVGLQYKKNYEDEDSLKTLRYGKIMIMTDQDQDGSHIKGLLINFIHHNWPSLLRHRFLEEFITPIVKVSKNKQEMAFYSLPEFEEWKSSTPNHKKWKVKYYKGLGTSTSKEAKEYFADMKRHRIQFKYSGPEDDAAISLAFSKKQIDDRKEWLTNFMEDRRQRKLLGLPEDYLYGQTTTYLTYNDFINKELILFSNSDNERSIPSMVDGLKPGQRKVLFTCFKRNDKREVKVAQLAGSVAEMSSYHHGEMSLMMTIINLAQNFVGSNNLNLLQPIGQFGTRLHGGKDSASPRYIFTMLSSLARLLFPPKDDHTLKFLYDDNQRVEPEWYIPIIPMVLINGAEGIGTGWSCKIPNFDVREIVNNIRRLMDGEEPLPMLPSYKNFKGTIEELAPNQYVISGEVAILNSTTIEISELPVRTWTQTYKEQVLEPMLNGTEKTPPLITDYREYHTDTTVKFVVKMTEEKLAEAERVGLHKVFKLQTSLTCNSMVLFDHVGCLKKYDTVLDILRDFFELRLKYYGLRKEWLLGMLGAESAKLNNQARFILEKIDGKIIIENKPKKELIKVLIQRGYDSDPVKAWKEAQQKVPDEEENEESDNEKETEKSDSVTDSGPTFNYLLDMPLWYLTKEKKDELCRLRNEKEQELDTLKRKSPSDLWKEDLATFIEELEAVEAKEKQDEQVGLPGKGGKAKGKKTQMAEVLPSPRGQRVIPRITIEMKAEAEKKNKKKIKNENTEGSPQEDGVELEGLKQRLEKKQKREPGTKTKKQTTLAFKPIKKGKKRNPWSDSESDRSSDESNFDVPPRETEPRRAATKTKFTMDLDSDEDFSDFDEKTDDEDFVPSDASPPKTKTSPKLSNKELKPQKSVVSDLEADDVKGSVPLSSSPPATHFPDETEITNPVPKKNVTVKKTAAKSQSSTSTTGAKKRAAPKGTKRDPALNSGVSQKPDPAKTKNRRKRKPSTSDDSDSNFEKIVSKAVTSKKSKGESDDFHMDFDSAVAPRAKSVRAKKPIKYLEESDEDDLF

Cc1[nH]c(C(=O)Nc2nc3c(OCc4ccsc4)cc(C(=O)O)cc3s2)c(Cl)c1Cl
selectivity ratio [1]: 13
pIC50 [2]: 7.08
MIC (Staphylococcus aureus): 0.0625 µg/mL (≈ 0.13 µM)
MIC (Escherichia coli [3]): 2 µg/mL (≈ 4.15 µM)
INH [4]: 45 µM
Ratio (Escherichia coli [5]): 8
Activity (MCF7): Non-Toxic
selectivity ratio [6]: 123
selectivity ratio [7]: 957
Activity [8]: Non-Toxic
Activity [9]: Non-Toxic
